In ChEMBL document CHEMBL1123309, “Esters and lactones of phenolic amino carboxylic acids: prodrugs for iron chelation” (J Med Chem, 1986):

Assays:
Mus musculus [1] = assay: BDF1 male mice were administered with 400 mg/kg orally and percent change in iron levels was determined in Liver; format: functional; conditions: route oral
Method in brief: (§1)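 Hypertransfused male BDF1 mice (canine red cells, washed and heated at 50 °C for 30 min) were dosed orally for 7 days with compound in distilled water or a fine suspension with Polysorbate 80 (2% final). Daily group urine and pooled feces (1 N HCl digest, 90 °C, 30 min, triplicate) were collected, and liver and spleen were homogenized. Iron was measured by atomic absorption and reported as % change vs transfused control.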

Mus musculus [2] = assay: BDF1 male mice were administered with 600 mg/kg orally and percent change in iron levels was determined in Spleen; format: functional; conditions: route oral; method in brief: as §1
[3] = First order rate constant was determined Spectrophotometrically at pH 7.5
Mus musculus [4] = assay: BDF1 male mice were administered with 300 mg/kg orally and percent change in iron levels was determined in Liver; format: functional; conditions: route oral; method in brief: as §1
Mus musculus [5] = assay: BDF1 male mice were administered with 400 mg/kg orally and percent change in iron levels was determined in Urine; format: functional; conditions: route oral; method in brief: as §1
Mus musculus [6] = assay: BDF1 male mice were administered with 75 mg/kg orally and percent change in iron levels was determined in Feces; format: functional; conditions: route oral; method in brief: as §1
Mus musculus [7] = assay: BDF1 male mice were administered with 300 mg/kg orally and percent change in iron levels was determined in Feces; format: functional; conditions: route oral; method in brief: as §1
Mus musculus [8] = assay: BDF1 male mice were administered with 600 mg/kg orally and percent change in iron levels was determined in Feces; format: functional; conditions: route oral; method in brief: as §1
Mus musculus [9] = assay: BDF1 male mice were administered with the compound and number of survivors was determined at a dose 150 mg/kg peroral out of 6 tested; format: functional; conditions: route oral
Method in brief: (§2)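 Male BDF1 mice were iron-loaded by transfusion of canine red cells. The cells were heparinised, washed twice in isotonic saline and heated at 50 °C for 30 min. Dosing started two days after the last transfusion, once daily for 7 consecutive days. Compounds were given in distilled water or as a fine aqueous suspension with Polysorbate 80 (2% final). Toxic signs were recorded daily and survivors counted per group.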

Mus musculus [10] = assay: BDF1 male mice were administered with 600 mg/kg orally and percent change in iron levels was determined in Urine; format: functional; conditions: route oral; method in brief: as §1
Mus musculus [11] = assay: BDF1 male mice were administered with the compound and number of survivors was determined at a dose 75 mg/kg peroral out of 6 tested; format: functional; conditions: route oral; method in brief: as §2
Mus musculus [12] = assay: BDF1 male mice were administered with 150 mg/kg orally and percent change in iron levels was determined in Urine; format: functional; conditions: route oral
Method in brief: (§3)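 Male BDF1 mice made iron-overloaded by transfusion of washed, heat-treated (50 °C, 30 min) canine red cells. Dosing began 2 days after the last transfusion, once daily for 7 days, in distilled water or 2% Polysorbate 80 suspension. Daily group urine was collected. Pooled feces were digested in 1 N HCl (90 °C, 30 min). Liver and spleen were homogenized in saline. Iron was measured by atomic absorption and expressed as % change vs transfused controls.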

Mus musculus [13] = assay: BDF1 male mice were administered with 75 mg/kg orally and percent change in iron levels was determined in Spleen; format: functional; conditions: route oral; method in brief: as §1
Mus musculus [14] = assay: BDF1 male mice were administered with the compound and number of survivors was determined at a dose 300 mg/kg peroral out of 6 tested; format: functional; conditions: route oral; method in brief: as §2
Mus musculus [15] = assay: BDF1 male mice were administered with 300 mg/kg orally and percent change in iron levels was determined in Spleen; format: functional; conditions: route oral; method in brief: as §1
Mus musculus [16] = assay: BDF1 male mice were administered with the compound and number of survivors was determined at a dose 400 mg/kg peroral out of 10 tested; format: functional; conditions: route oral; method in brief: as §2
Mus musculus [17] = assay: BDF1 male mice were administered with the compound and number of survivors was determined at a dose 600 mg/kg peroral out of 6 tested; format: functional; conditions: route oral; method in brief: as §2
Mus musculus [18] = assay: BDF1 male mice were administered with 300 mg/kg orally and percent change in iron levels was determined in Urine; format: functional; conditions: route oral; method in brief: as §1
Mus musculus [19] = assay: BDF1 male mice were administered with 75 mg/kg orally and percent change in iron levels was determined in Urine; format: functional; conditions: route oral; method in brief: as §1
Mus musculus [20] = assay: BDF1 male mice were administered with 75 mg/kg orally and percent change in iron levels was determined in Liver; format: functional; conditions: route oral; method in brief: as §1
Mus musculus [21] = assay: BDF1 male mice were administered with 150 mg/kg orally and percent change in iron levels was determined in Spleen; format: functional; conditions: route oral; method in brief: as §3
[22] = Half life was determined at pH 7.5 in the presence of Fe(III) Half life was determined Spectrophotometrically
Mus musculus [23] = assay: BDF1 male mice were administered with 150 mg/kg orally and percent change in iron levels was determined in Liver; format: functional; conditions: route oral; method in brief: as §3
Mus musculus [24] = assay: BDF1 male mice were administered with 150 mg/kg orally and percent change in iron levels was determined in Feces; format: functional; conditions: route oral; method in brief: as §3
Mus musculus [25] = assay: BDF1 male mice were administered with 400 mg/kg orally and percent change in iron levels was determined in Spleen; format: functional; conditions: route oral; method in brief: as §1
Mus musculus [26] = assay: BDF1 male mice were administered with 400 mg/kg orally and percent change in iron levels was determined in Feces; format: functional; conditions: route oral; method in brief: as §1
Mus musculus [27] = assay: BDF1 male mice were administered with 600 mg/kg orally and percent change in iron levels was determined in Liver; format: functional; conditions: route oral; method in brief: as §1
[28] = First order rate constant was determined in the presence of Fe(3+) Titrimetrically; format: ADME
Method in brief: (§4)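 Metal and chelator were each 5 × 10⁻⁴ M. Constant pH was held with 0.05 M NaOH. Hydrolysis rate came from base consumption, with first-order kinetics.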

Mus musculus [29] = assay: BDF1 male mice were administered with 200 mg/kg intraperitoneally and number of survivors was determined out of 10 tested; format: functional; conditions: route intraperitoneal; method in brief: as §2
Mus musculus [30] = assay: BDF1 male mice were administered with 200 mg/kg intraperitoneally and percent change in iron levels was determined in Urine; format: functional; conditions: route intraperitoneal; method in brief: as §3
[31] = First order rate constant was determined in the presence of Fe(3+) Spectrophotometrically; format: ADME
Method in brief: (§5)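 Iron(III)-promoted hydrolysis was followed spectrophotometrically in 50% aqueous methanol with Hepes buffer at pH 7.5 and 38 °C. Ester and ferric nitrate were each 1.7 × 10⁻⁴ M. The read-out was the rise in absorbance at 480 nm. Data were fitted by nonlinear least squares for consecutive first-order processes.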

Mus musculus [32] = assay: BDF1 male mice were administered with 200 mg/kg intraperitoneally and percent change in iron levels was determined in Spleen; format: functional; conditions: route intraperitoneal; method in brief: as §3
Mus musculus [33] = assay: BDF1 male mice were administered with 200 mg/kg peroral and percent change in iron levels was determined in Feces; format: functional; conditions: route oral; method in brief: as §3
Mus musculus [34] = assay: BDF1 male mice were administered with 200 mg/kg intraperitoneally and percent change in iron levels was determined in liver; format: functional; conditions: route intraperitoneal; method in brief: as §3
Mus musculus [35] = assay: BDF1 male mice were administered with 200 mg/kg peroral and percent change in iron levels was determined in Spleen; format: functional; conditions: route oral; method in brief: as §1
Mus musculus [36] = assay: BDF1 male mice were administered with 200 mg/kg intraperitoneally and percent change in iron levels was determined in Feces; format: functional; conditions: route intraperitoneal; method in brief: as §3
Mus musculus [37] = assay: BDF1 male mice were administered with 200 mg/kg peroral and number of survivors was determined out of 10 tested; format: functional; conditions: route oral; method in brief: as §2
Mus musculus [38] = assay: BDF1 male mice were administered with 200 mg/kg peroral and percent change in iron levels was determined in Urine; format: functional; conditions: route oral; method in brief: as §1
[39] = Half life was determined in the presence of Fe(III) Spectrophotometrically; format: ADME; method in brief: as §5
[40] = Half life was determined in the presence of Fe(III) Titrimetrically; format: ADME; method in brief: as §4
Mus musculus [41] = assay: BDF1 male mice were administered with 200 mg/kg peroral and percent change in iron levels was determined in Liver; format: functional; conditions: route oral; method in brief: as §3

CC(C)OC(=O)CN(CCN(CC(=O)OC(C)C)Cc1ccccc1O)Cc1ccccc1O
Iron change (Mus musculus [1]): -45% | Iron change (Mus musculus [2]): -27% | 10E2 k1 [3]: 0.542 min⁻¹ | Iron change (Mus musculus [4]): -45% | Iron change (Mus musculus [5]): 233% | Iron change (Mus musculus [6]): 1% | Iron change (Mus musculus [7]): -1% | Iron change (Mus musculus [8]): 5% | No. of survivors (Mus musculus [9]): 6 | Iron change (Mus musculus [10]): 141% | No. of survivors (Mus musculus [11]): 6 | Iron change (Mus musculus [12]): 33% | Iron change (Mus musculus [13]): -10% | No. of survivors (Mus musculus [14]): 6 | Iron change (Mus musculus [15]): -7% | No. of survivors (Mus musculus [16]): 10 | No. of survivors (Mus musculus [17]): 6 | Iron change (Mus musculus [18]): 76% | Iron change (Mus musculus [19]): -10% | Iron change (Mus musculus [20]): -34% | Iron change (Mus musculus [21]): 2% | half-life [22]: 2.15 h | Iron change (Mus musculus [23]): -32% | Iron change (Mus musculus [24]): 23% | Iron change (Mus musculus [25]): -13% | Iron change (Mus musculus [26]): -5% | Iron change (Mus musculus [27]): -56%

O=C1CN(CCN2CC(=O)Oc3ccccc32)c2ccccc2O1
10E2 k1 [28]: 0.97 min⁻¹ | No. of survivors (Mus musculus [29]): 8 | Iron change (Mus musculus [30]): 157% | 10E2 k1 [31]: 0.587 min⁻¹ | Iron change (Mus musculus [32]): -17% | Iron change (Mus musculus [33]): -2% | Iron change (Mus musculus [34]): -68% | Iron change (Mus musculus [35]): -30% | Iron change (Mus musculus [36]): -65% | No. of survivors (Mus musculus [37]): 10 | Iron change (Mus musculus [38]): 93% | half-life [39]: 1.97 h | half-life [40]: 1.19 h | Iron change (Mus musculus [41]): -56%
